From publication PMC4291750 (Journal of the American Chemical Society, 2014)

Experiments:
[1] = test system: isogenic PSMA-negative RM1 tumor line; assay: Cell phagocytosis assay, PSMA-negative control; assay type: cell-based, murine; conditions: U937 effector cells
RM1-hPSMA cells = assay: Compound cytotoxicity assay; assay type: cell-based, murine; conditions: cell index over 24 hours, vs 1% DMSO
In short: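 12 500 RM1-hPSMA cells per well were plated 36 h beforehand in DMEM (4.5 g/L glucose, 10% FBS, pen/strep, 2 mM glutamine, 1 mM pyruvate). Impedance cell index was recorded at 37 °C, 5% CO2, with cell-free medium as background. At time 0 medium was replaced with test compound at various concentrations, 1% DMSO vehicle or 3% Triton. Readings every 2 min for 3 h, then every 10 min for 21 h.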

[2] = test system: PSMA-coated beads phagocytosed by IFN-γ-primed U937 cells; assay: Bead phagocytosis assay; assay type: cell-based
In short: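 Effectors were U937 cells primed 72 h with IFN-γ (final 2 ng/mL, medium changed daily) and stained with DiD (final 1.9 μM, 30 min, 37 °C). Targets were 6 μm fluorescent streptavidin beads loaded with avi-tagged PSMA. 4×10^4 beads and 10^5 effectors (E:T 2.5:1) in phenol-free RPMI/10% low-IgG FBS, ±test compound ±competitor (PSMA ligand or anti-FcγRI antibody). Spun 200 rcf 2 min, 37 °C 1 h, stopped on ice, flow cytometry. % targets phagocytosed minus no-compound background; mean of ≥duplicates ±SD.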

[3] = test system: IFN-γ-primed U937 cells with PSMA-coated beads; assay: ROS production; assay type: cell-based
In short: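 U937 cells primed 72 h with IFN-γ (final 2 ng/mL, daily medium change). 3×10^5 cells/mL in phenol-free RPMI/10% low-IgG FBS mixed with test compound, with or without 10^5 PSMA-coated beads/mL. 2.5 mM lucigenin solution added (stock). Plate spun 200 rcf 2 min. Chemiluminescence read every 2 min for 60–90 min; peak luminescence taken. Mean of ≥duplicates ±SD.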

[4] = test system: PSMA-expressing RM1.PGLS cells phagocytosed by IFN-γ-primed U937 cells; assay: Cell phagocytosis assay; assay type: cell-based, murine
In short: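 RM1.PGLS targets were stained adherent with DiO (final 1.9 μM), detached with 0.5 mM EDTA/EGTA and checked by trypan blue. 1.25×10^4 targets and 10^5 IFN-γ-primed, DiD-stained U937 (E:T 8:1; range 2:1–20:1 also tested) in Assay Media, ±test compound ±inhibitors. Spun 200 rcf 2 min, 1 h at 37 °C, then flow cytometry. % targets phagocytosed minus background. Imaging-cytometry counterpart: formaldehyde-fixed, CD14/CD11b-APC plus Hoechst, events scored as cup or engulfment. Dunnett ANOVA versus no compound.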

| SMILES | phagocytosis of PSMA-negative RM1 cells [1] | cytotoxicity in the absence of effector cells (RM1-hPSMA cells) | phagocytosis of PSMA-coated beads, comparison between SyAMs ([2]; primed U937 effector cells) | ROS production in the absence of target beads ([3]; no PSMA-labeled beads) | superoxide burst response ([3]; with PSMA-coated beads, lucigenin chemiluminescence) | phagocytosis of PSMA-expressing RM1.PGLS cells ([4]; U937 effector cells) | effect of competitor on SyAM-P3-induced bead phagocytosis ([2]; 50 nM SyAM-P3) | effect of competitor on SyAM-P1-induced bead phagocytosis ([2]; SyAM-P1-induced effector responses) | effect of competitor on SyAM-P3-induced cell phagocytosis ([4]; RM1.PGLS targets) |
| --- | --- | --- | --- | --- | --- | --- | --- | --- | --- |
| CC(=O)N[C@H](C(=O)N[C@@H](CC(N)=O)C(=O)N[C@@H](CO)C(=O)N[C@H]1CSSC[C@@H](C(=O)NCC(=O)N[C@@H](CC(=O)O)C(=O)N[C@@H](CC(=O)O)C(=O)N[C@@H](CCCCNC(=O)CCCC(=O)NCCOCCOCCOCC(=O)NCCCC[C@H](NC(=O)COCCOCCOCCNC(=O)CCCC(=O)NCCCC[C@H](NC(=O)[C@H](CC(=O)O)NC(=O)[C@H](CC(=O)O)NC(=O)CNC(=O)[C@@H]2CSSC[C@H](NC(=O)[C@H](CO)NC(=O)[C@H](CC(N)=O)NC(=O)[C@@H](NC(C)=O)C(C)C)C(=O)N[C@@H](CC(C)C)C(=O)N[C@@H](CC(C)C)C(=O)N[C@@H](CC(C)C)C(=O)N3CCC[C@H]3C(=O)N[C@@H](CC(N)=O)C(=O)N[C@@H](CC(C)C)C(=O)N[C@@H](CC(C)C)C(=O)NCC(=O)N2)C(=O)N[C@@H](CCCCNC(=O)CCCC[C@@H]2SC[C@@H]3NC(=O)N[C@@H]32)C(N)=O)C(=O)NCc2cn(-c3cc(C(=O)NCCCCCC(=O)NCCCCCC(=O)NCCCCCC(=O)NCCCCCC(=O)NCCCCCC(=O)NCCCCCC(=O)NCc4cn(CCCC[C@H](NC(=O)N[C@@H](CCC(=O)O)C(=O)O)C(=O)O)nn4)cc(C(=O)NCCCCCC(=O)NCCCCCC(=O)NCCCCCC(=O)NCCCCCC(=O)NCCCCCC(=O)NCCCCCC(=O)NCc4cn(CCCC[C@H](NC(=O)N[C@@H](CCC(=O)O)C(=O)O)C(=O)O)nn4)c3)nn2)C(=O)N[C@@H](CCCCNC(=O)CCCC[C@@H]2SC[C@@H]3NC(=O)N[C@@H]32)C(N)=O)NC(=O)CNC(=O)[C@H](CC(C)C)NC(=O)[C@H](CC(C)C)NC(=O)[C@H](CC(N)=O)NC(=O)[C@@H]2CCCN2C(=O)[C@H](CC(C)C)NC(=O)[C@H](CC(C)C)NC(=O)[C@H](CC(C)C)NC1=O)C(C)C [SyAM-P3] | only minimal levels of phagocytosis | non-cytotoxic | both more potent and more efficacious than earlier-generation molecules | required the presence of PSMA-labeled beads | both more potent and more efficacious than earlier-generation molecules | significant levels of target cell phagocytosis |  |  |  |
| O=C(O)CCC(CP(=O)(O)O)C(=O)O (stereo not drawn) [2-PMPA] |  |  |  |  |  |  | suppressed in a concentration-dependent manner | abrogated | suppressed |
